Activity calls are given as the source filed them. The calls are words filed in the database; no cut-off is given here.
Tested on: Cortical neurone
Assay: Inhibition of amyloid beta (25 to 35)-induced neuronal degeneration in ddY mouse embryo cortical neurons assessed as restoration of axonal outgrowth by measuring length of phosphorylated neurofilament-H-positive neurites at 10 uM treated 3 days post amyloid beta (25 to 35) stimulation measured after 4 days by fluorescent microscopic analysis
Type: functional
Method in brief: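 Cortical neurons from E14 ddY mouse embryos, plated on poly-D-lysine (5 μg/mL) in neurobasal medium with 12% horse serum, switched to 2% B-27 medium 3−12 h later, 37 °C, 10% CO2. Day 3: 10 μM Aβ25−35 (pre-aggregated 4 days at 37 °C) for 3 days. Then Aβ removed; 10 μM isolate, 0.1% DMSO vehicle or NGF 10 ng/mL for 4 days. Fixed in 4% PFA, stained for pNF-H and DAPI, pNF-H-positive neurite length measured; 10−79 photos per treatment, Dunnett's test.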

C=C1CC[C@]2(C(=O)O[C@@H]3O[C@H](CO[C@@H]4O[C@H](COC(C)=O)[C@@H](O[C@@H]5O[C@@H](C)[C@H](O)[C@@H](O)[C@H]5O)[C@H](O)[C@H]4O)[C@@H](O)[C@H](O)[C@H]3O)CC[C@]3(C)C(=CC[C@@H]4[C@@]5(C)CC[C@H](O[C@@H]6OC[C@H](O)[C@H](O)[C@H]6O[C@@H]6O[C@H](CO)[C@@H](O)[C@H](O)[C@H]6O)C(C)(C)[C@@H]5CC[C@]43C)[C@@H]2C1
inhibition: Active

CC(=O)OC[C@H]1O[C@@H](OC[C@H]2O[C@@H](OC(=O)[C@]34CC[C@@](C)(C=O)C[C@H]3C3=CC[C@@H]5[C@@]6(C)CC[C@H](O[C@@H]7OC[C@H](O)[C@H](O)[C@H]7O[C@@H]7O[C@@H](C)[C@H](O)[C@@H](O)[C@H]7O)C(C)(C)[C@@H]6CC[C@@]5(C)[C@]3(C)CC4)[C@H](O)[C@@H](O)[C@@H]2O)[C@H](O)[C@@H](O)[C@@H]1O[C@@H]1O[C@@H](C)[C@H](O)[C@@H](O)[C@H]1O
inhibition: Active

CC(=O)OC[C@H]1O[C@@H](OC[C@H]2O[C@@H](OC(=O)[C@]34CC[C@@](C)(C(=O)O)C[C@H]3C3=CC[C@@H]5[C@@]6(C)CC[C@H](O[C@@H]7OC[C@H](O)[C@H](O)[C@H]7O)C(C)(C)[C@@H]6CC[C@@]5(C)[C@]3(C)CC4)[C@H](O)[C@@H](O)[C@@H]2O)[C@H](O)[C@@H](O)[C@@H]1O[C@@H]1O[C@@H](C)[C@H](O)[C@@H](O)[C@H]1O
inhibition: Active

C[C@@H]1O[C@@H](O[C@H]2[C@H](O[C@H]3CC[C@]4(C)[C@H]5CC=C6[C@@H]7C[C@](C)(C=O)CC[C@]7(C(=O)O[C@@H]7O[C@H](CO[C@@H]8O[C@H](CO)[C@@H](O[C@@H]9O[C@@H](C)[C@H](O)[C@@H](O)[C@H]9O)[C@H](O)[C@H]8O)[C@@H](O)[C@H](O)[C@H]7O)CC[C@@]6(C)[C@]5(C)CC[C@H]4C3(C)C)OC[C@H](O)[C@@H]2O)[C@H](O)[C@H](O)[C@H]1O
inhibition: Active

C=C1CC[C@]2(C(=O)O[C@@H]3O[C@H](CO[C@@H]4O[C@H](COC(C)=O)[C@@H](O[C@@H]5O[C@@H](C)[C@H](O)[C@@H](O)[C@H]5O)[C@H](O)[C@H]4O)[C@@H](O)[C@H](O)[C@H]3O)CC[C@]3(C)C(=CC[C@@H]4[C@@]5(C)CC[C@H](O[C@@H]6OC[C@H](O)[C@H](O)[C@H]6O[C@@H]6O[C@@H](C)[C@H](O)[C@@H](O)[C@H]6O)C(C)(C)[C@@H]5CC[C@]43C)[C@@H]2C1
inhibition: Active

CC(=O)OC[C@H]1O[C@@H](OC[C@H]2O[C@@H](OC(=O)[C@]34CC[C@@](C)(C(=O)O)C[C@H]3C3=CC[C@@H]5[C@@]6(C)CC[C@H](O[C@@H]7OC[C@H](O)[C@H](O)[C@H]7O[C@@H]7O[C@@H](C)[C@H](O)[C@@H](O)[C@H]7O)C(C)(C)[C@@H]6CC[C@@]5(C)[C@]3(C)CC4)[C@H](O)[C@@H](O)[C@@H]2O)[C@H](O)[C@@H](O)[C@@H]1O[C@@H]1O[C@@H](C)[C@H](O)[C@@H](O)[C@H]1O
inhibition: Active

CC(=O)OC[C@H]1O[C@@H](OC[C@H]2O[C@@H](OC(=O)[C@]34CCC(C)(C)C[C@H]3C3=CC[C@@H]5[C@@]6(C)CC[C@H](O[C@@H]7OC[C@H](O)[C@H](O)[C@H]7O[C@@H]7O[C@H](CO)[C@@H](O)[C@H](O)[C@H]7O)C(C)(C)[C@@H]6CC[C@@]5(C)[C@]3(C)CC4)[C@H](O)[C@@H](O)[C@@H]2O)[C@H](O)[C@@H](O)[C@@H]1O[C@@H]1O[C@@H](C)[C@H](O)[C@@H](O)[C@H]1O
inhibition: Active

C=C1CC[C@]2(C(=O)O[C@@H]3O[C@H](CO[C@@H]4O[C@H](COC(C)=O)[C@@H](O[C@@H]5O[C@@H](C)[C@H](O)[C@@H](O)[C@H]5O)[C@H](O)[C@H]4O)[C@@H](O)[C@H](O)[C@H]3O)CC[C@]3(C)C(=CC[C@@H]4[C@@]5(C)CC[C@H](O[C@@H]6OC[C@H](O)[C@H](O)[C@H]6O)C(C)(C)[C@@H]5CC[C@]43C)[C@@H]2C1
inhibition: Active

C[C@@H]1O[C@@H](O[C@H]2[C@H](O)[C@@H](O)[C@H](OC[C@H]3O[C@@H](OC(=O)[C@]45CC[C@@](C)(C=O)C[C@H]4C4=CC[C@@H]6[C@@]7(C)CC[C@H](O[C@@H]8OC[C@H](O)[C@H](O)[C@H]8O)C(C)(C)[C@@H]7CC[C@@]6(C)[C@]4(C)CC5)[C@H](O)[C@@H](O)[C@@H]3O)O[C@@H]2CO)[C@H](O)[C@H](O)[C@H]1O
inhibition: Active

C[C@@H]1O[C@@H](O[C@H]2[C@H](O)[C@@H](O)[C@H](OC[C@H]3O[C@@H](OC(=O)[C@]45CCC(C)(C)C[C@H]4C4=CC[C@@H]6[C@@]7(C)CC[C@H](O[C@@H]8OC[C@H](O)[C@H](O[C@@H]9O[C@H](CO)[C@@H](O)[C@H](O)[C@H]9O)[C@H]8O)C(C)(C)[C@@H]7CC[C@@]6(C)[C@]4(C)C[C@@H]5O)[C@H](O)[C@@H](O)[C@@H]3O)O[C@@H]2CO)[C@H](O)[C@H](O)[C@H]1O
inhibition: Active

CC(=O)OC[C@H]1O[C@@H](OC[C@H]2O[C@@H](OC(=O)[C@]34CC[C@@](C)(CO)C[C@H]3C3=CC[C@@H]5[C@@]6(C)CC[C@H](O[C@@H]7OC[C@H](O)[C@H](O)[C@H]7O[C@@H]7O[C@@H](C)[C@H](O)[C@@H](O)[C@H]7O)C(C)(C)[C@@H]6CC[C@@]5(C)[C@]3(C)CC4)[C@H](O)[C@@H](O)[C@@H]2O)[C@H](O)[C@@H](O)[C@@H]1O[C@@H]1O[C@@H](C)[C@H](O)[C@@H](O)[C@H]1O
inhibition: Active

C=C1CC[C@]2(C(=O)O[C@@H]3O[C@H](CO[C@@H]4O[C@H](CO)[C@@H](O[C@@H]5O[C@@H](C)[C@H](O)[C@@H](O)[C@H]5O)[C@H](O)[C@H]4O)[C@@H](O)[C@H](O)[C@H]3O)CC[C@]3(C)C(=CC[C@@H]4[C@@]5(C)CC[C@H](O[C@@H]6OC[C@H](O)[C@H](O)[C@H]6O[C@@H]6O[C@@H](C)[C@H](O)[C@@H](O)[C@H]6O)C(C)(C)[C@@H]5CC[C@]43C)[C@@H]2C1
inhibition: Active

C[C@@H]1O[C@@H](O[C@H]2[C@H](O)[C@@H](O)[C@H](OC[C@H]3O[C@@H](OC(=O)[C@]45CCC(C)(C)C[C@H]4C4=CC[C@@H]6[C@@]7(C)CC[C@H](O[C@@H]8OC[C@H](O)[C@H](O)[C@H]8O)C(C)(C)[C@@H]7CC[C@@]6(C)[C@]4(C)CC5)[C@H](O)[C@@H](O)[C@@H]3O)O[C@@H]2CO)[C@H](O)[C@H](O)[C@H]1O
inhibition: Active

C[C@@H]1O[C@@H](O[C@H]2[C@H](O[C@H]3CC[C@]4(C)[C@H]5CC=C6[C@@H]7CC(C)(C)CC[C@]7(C(=O)O[C@@H]7O[C@H](CO[C@@H]8O[C@H](CO)[C@@H](O[C@@H]9O[C@@H](C)[C@H](O)[C@@H](O)[C@H]9O)[C@H](O)[C@H]8O)[C@@H](O)[C@H](O)[C@H]7O)CC[C@@]6(C)[C@]5(C)CC[C@H]4C3(C)C)OC[C@H](O)[C@@H]2O)[C@H](O)[C@H](O)[C@H]1O
inhibition: Active

CC(=O)OC[C@H]1O[C@@H](OC[C@H]2O[C@@H](OC(=O)[C@]34CCC(C)(C)C[C@H]3C3=CC[C@@H]5[C@@]6(C)CC[C@H](O[C@@H]7OC[C@H](O)[C@H](O)[C@H]7O[C@@H]7O[C@@H](C)[C@H](O)[C@@H](O)[C@H]7O)C(C)(C)[C@@H]6CC[C@@]5(C)[C@]3(C)CC4)[C@H](O)[C@@H](O)[C@@H]2O)[C@H](O)[C@@H](O)[C@@H]1O[C@@H]1O[C@@H](C)[C@H](O)[C@@H](O)[C@H]1O
inhibition: Active

C[C@@H]1O[C@@H](O[C@H]2[C@H](O[C@H]3CC[C@@]4(C)[C@@H](CC[C@]5(C)[C@@H]4CC=C4[C@@H]6CC(C)(C)CC[C@]6(C(=O)O[C@@H]6O[C@H](CO[C@@H]7O[C@H](CO)[C@@H](O[C@@H]8O[C@@H](C)[C@H](O)[C@@H](O)[C@H]8O)[C@H](O)[C@H]7O)[C@@H](O)[C@H](O)[C@H]6O)CC[C@]45C)[C@]3(C)CO)OC[C@H](O)[C@@H]2O)[C@H](O)[C@H](O)[C@H]1O
inhibition: Active

Reference: ChEMBL document CHEMBL3861977, “Effects of Oleanane-Type Triterpene Saponins from the Leaves of Eleutherococcus senticosus in an Axonal Outgrowth Assay” (J Nat Prod, 2016)
